A selection: hits, their analogues and other compounds. The true share with any hit is near 2.9%.
PGC1a acetyl inh: lowers PGC1a acetylation signal in U2OS cells. AlphaScreen anti-acetyl-lysine; with virally co-expressed GCN5 acetyltransferase. inhibition, % at 15.6 µM. actives 0.17% (n = 350,000);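 active = every replicate shows inhibition of at least 40%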
S100A4 MyoIIA: S100A4-myosin IIA interaction inhibition | AID 652163 | actives 0.14% (n = 360,000) | P26447 | S100A4/TAMRA-MyoIIA peptide fluorescence polarization | inhibition, % at 10.7 µM;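 active = mean inhibition of at least 70% across replicates, with every replicate also reaching that level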
Target sequence (P26447 whole entry, looked up): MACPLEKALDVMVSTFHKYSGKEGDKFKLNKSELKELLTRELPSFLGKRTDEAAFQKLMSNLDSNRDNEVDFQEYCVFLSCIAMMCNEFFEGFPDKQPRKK
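Test system: S100A4 monomer protein. Medium: HEPES buffer with Ca2+, pH 7.2. Reagent: fluorescent myosin IIA peptide, 5 nM. Compound dosing: single-point compound testing. Timing: 5 min between mix addition and reading. Benchmarks: DMSO neutral and TFP positive wells.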
Statin myotox sup: suppressors of simvastatin-induced myotoxicity in C2C12 myotubes. ATP luminescence, 48 h; scaled: DMSO 0, geranylgeraniol control 100. rescue of ATP level, % at 7.49 µM. actives 0.78% (n = 330,000). AID 602340;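 active = mean ATP rescue above about 67%, or every replicate alone reaching that limit, limit read from the data, passing the limit was not always enough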;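 also: myotubes were challenged with 10 µM simvastatin during compound exposure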
DENV2 CPE rescue: DENV2-induced cell death inhibition. DENV2-infected cells, cytopathic effect rescue, plate reader. CPE inhibition, % at 9.99 µM. actives 1.7% (n = 350,000); in the data active = CPE inhibition above about 20%, passing the limit was not always enough; tested in BHK-21 cells
SIRT5 inh: blocks human SIRT5 desuccinylation of peptide; Q9NXA8; Purified SirT5, succinyl-peptide AMC, trypsin-coupled fluorescence; inhibition, % at 15 µM; actives 1.1% (n = 330,000); in the data active = inhibition above about 15%
Target sequence (Q9NXA8 whole entry, looked up): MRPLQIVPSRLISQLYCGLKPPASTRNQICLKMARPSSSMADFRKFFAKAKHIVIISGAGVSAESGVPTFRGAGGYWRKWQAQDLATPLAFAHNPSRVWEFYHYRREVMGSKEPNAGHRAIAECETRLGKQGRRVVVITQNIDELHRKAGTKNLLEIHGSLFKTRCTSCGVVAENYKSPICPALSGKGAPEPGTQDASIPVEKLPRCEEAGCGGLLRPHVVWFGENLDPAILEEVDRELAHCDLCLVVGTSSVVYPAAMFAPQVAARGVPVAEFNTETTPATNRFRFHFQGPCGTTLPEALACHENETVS
Of the large screens only hits and unclear results are named; the others gave an inactive call; ! = not active in a repeat.

O=C(N[C@@H]1CC[C@@H](CCNS(=O)(=O)c2cccc(Cl)c2)O[C@@H]1CO)c1ccc(F)cc1	none
CCCn1c(NCc2ccc(N(C)C)cc2)nc2ccccc21	DENV2 CPE rescue 24
CC1N(C)c2cc(NC(=O)c3ccco3)c(P(=O)(Nc3ccc([N+](=O)[O-])cc3)N3CCOCC3)cc2C1(C)C (centres undefined)	none (no result: PGC1a acetyl inh, Statin myotox sup)
Cc1ccc(/C=C2\SC(=S)N(CCCC(=O)Nc3ccccn3)C2=O)cc1	none (no result: S100A4 MyoIIA, Statin myotox sup, DENV2 CPE rescue, SIRT5 inh)
COc1ccc(-c2csc(C(C)(O)c3ccc(F)c(F)c3)n2)cc1OC (centres undefined)	DENV2 CPE rescue 21
C[C@H]1CN([C@@H](C)CO)C(=O)c2cccc(NS(=O)(=O)c3ccc(Cl)cc3)c2O[C@H]1CN(C)CC1CCCCC1	none (no result: PGC1a acetyl inh)
O=C(Nc1cccc(F)c1)c1ccc(S(=O)(=O)N2CCCCC2)cc1	DENV2 CPE rescue 114 (no result: Statin myotox sup)
Cc1ccn2c(NC3CCCCC3)c(-c3ccc(SC4CCCCC4)cc3)nc2c1	DENV2 CPE rescue 37 (no result: PGC1a acetyl inh, Statin myotox sup, SIRT5 inh)
Cc1ccc(S(=O)(=O)N(C)C[C@H]2OCCCC[C@H](C)Oc3ccc(NC(=O)Nc4ccc(C(F)(F)F)cc4)cc3C(=O)N([C@@H](C)CO)C[C@@H]2C)cc1	none (no result: Statin myotox sup)
Cc1ccc(S(=O)(=O)Nc2ccc3c(c2)CC(=O)N([C@H](C)CO)C[C@H](C)[C@@H](CN(C)S(C)(=O)=O)O3)cc1	none
Cc1cc2nc(/C=C/c3cccnc3)[nH]c2cc1C	PGC1a acetyl inh 67
CCN1CC(=O)N2[C@H](CO)[C@@H](c3ccc(-c4ccccc4F)cc3)[C@H]2C1	none (no result: Statin myotox sup)
C[C@@H]1CN([C@@H](C)CO)C(=O)c2cc(NC(=O)NC3CCCCC3)ccc2O[C@@H]1CN(C)CC1CCCCC1	DENV2 CPE rescue 60.5
CCCNC(=O)Nc1ccc2c(c1)C(=O)N(C)C[C@H](OC)[C@H](C)CN(Cc1cncnc1)[C@H](C)CO2	DENV2 CPE rescue 53
C[C@@H]1CN([C@@H](C)CO)C(=O)c2cccc(NC(=O)C3CCOCC3)c2O[C@@H]1CN(C)Cc1ccc(C(=O)Nc2ccccc2N)cc1	S100A4 MyoIIA 79 (no result: Statin myotox sup)
C[C@@H]1CCCCO[C@@H](CN(C)CC2CC2)[C@H](C)CN([C@H](C)CO)C(=O)c2cc(NC(=O)Nc3ccccc3)ccc2O1	DENV2 CPE rescue 40.9 (no result: Statin myotox sup)
CC(SCc1cn2cc(Cl)ccc2n1)C(=O)O (centres undefined)	Statin myotox sup 107.8 (no result: S100A4 MyoIIA, DENV2 CPE rescue, SIRT5 inh)
C[C@H]1CN([C@@H](C)CO)C(=O)c2cc(-c3cccnc3)cnc2O[C@H]1CN(C)C(=O)C1CCC1	DENV2 CPE rescue 24
O=C(OCc1nc2ccccc2s1)c1ccccc1O	none (no result: Statin myotox sup)
C[C@H](CO)N1C[C@H](C)[C@H](CN(C)Cc2ccc(Cl)c(Cl)c2)OCCCC[C@H](C)Oc2ccc(NS(C)(=O)=O)cc2C1=O	none (no result: Statin myotox sup)
CC1=C(C(=O)OCc2ccc3c(c2)OCO3)C(c2ccccc2)NC(=O)N1 (centres undefined)	PGC1a acetyl inh 55.5 (no result: S100A4 MyoIIA, DENV2 CPE rescue, SIRT5 inh)
CCOc1ccccc1N(C)C(=O)c1cn(CC)c(=O)c2cc(OC)c(OC)cc12	SIRT5 inh 20 (no result: PGC1a acetyl inh)
O=C(Nc1ccccc1F)N1CC(=O)N2[C@H](C1)[C@@H](c1ccc(C#CC3CCCC3)cc1)[C@@H]2CO	SIRT5 inh 19 (no result: S100A4 MyoIIA, Statin myotox sup)
COc1ccc(C(=O)N(C)C2(C)CCS(=O)(=O)C2)cc1OC (centres undefined)	S100A4 MyoIIA 183.5 (no result: PGC1a acetyl inh)
Cc1cc(C)c2nc(N3C(=O)C(O)=C(C(=O)c4ccco4)C3c3cccc(O)c3)sc2c1 (centres undefined)	SIRT5 inh 17
C[C@H](CO)N1C[C@H](C)[C@@H](CN(C)C(=O)CCCN(C)C)OCCCC[C@H](C)Oc2ccc(NC(=O)CCCN(C)C)cc2C1=O	DENV2 CPE rescue 85 (no result: Statin myotox sup)
CCC(=O)N(CC)c1nc(-c2ccc(OC)cc2)cs1	PGC1a acetyl inh 48 (no result: S100A4 MyoIIA, DENV2 CPE rescue, SIRT5 inh)
COc1ccc(CN2C(=O)C(CC(=O)NCCc3ccccn3)CC(C(=O)N3CCOCC3)=C2C)cc1 (centres undefined)	SIRT5 inh 21
C[C@@H]1CN([C@@H](C)CO)S(=O)(=O)c2ccc(C#CCN(C)C)cc2O[C@@H]1CN(C)Cc1ccccc1F	DENV2 CPE rescue 44.7
O=C(NC1CCCCC1)[C@@H]1[C@@H](CO)[C@@H]2Cn3c(cccc3=O)[C@H]1N2CC1CCCCC1	DENV2 CPE rescue inconclusive, SIRT5 inh 19.0 (no result: Statin myotox sup)
CCN(CC)c1ccc(N=Cc2ccc([N+](=O)[O-])o2)cc1	SIRT5 inh 15 (no result: PGC1a acetyl inh, Statin myotox sup)
CCc1cnc(N2[C@H](C#N)[C@H](c3ccc(-c4cccc(F)c4)cc3)[C@H]2CO)s1	none
CC(C)(C)OC(=O)C(Cc1ccc(OC(C)(C)C)cc1)NC(=O)CNC(=O)OCc1ccccc1 (centres undefined)	DENV2 CPE rescue 77 (no result: PGC1a acetyl inh, Statin myotox sup)
CC(=O)N1[C@H](CO)[C@H](c2ccc(-c3ccc(C#N)cc3)cc2)C12CN(C(=O)C1CC1)C2	DENV2 CPE rescue 61.9 (no result: Statin myotox sup)
N#Cc1ccc(C(=O)Nc2cc(-c3ccccc3)nn2-c2ccccc2)cc1	none
COCC#Cc1ccc2c(c1)O[C@@H](CN(C)Cc1ccncc1)[C@@H](C)CN([C@@H](C)CO)S2(=O)=O	DENV2 CPE rescue 22
CNC[C@H]1Oc2c(NS(=O)(=O)c3ccc(Cl)cc3)cccc2C(=O)N([C@H](C)CO)C[C@@H]1C	none
CSc1cccc(NC(=O)CC2Oc3ccccc3NC2=O)c1 (centres undefined)	DENV2 CPE rescue 37
C[C@H](CO)N1C[C@H](C)[C@@H](CN(C)CC2CCCCC2)Oc2c(NC(=O)C3CC3)cccc2C1=O	none
CCS(=O)(=O)c1ncc(Cl)c(C(=O)Nc2ccccc2OC)n1	Statin myotox sup 143.9 (no result: PGC1a acetyl inh)
COc1cccc(/C=C2\SC(=S)N(CCCC(=O)N3CCCCC3)C2=O)c1	DENV2 CPE rescue 27 (no result: PGC1a acetyl inh)
C[C@H]1CN([C@@H](C)CO)C(=O)c2cc(NC(=O)CCCN(C)C)ccc2O[C@@H]1CN(C)S(=O)(=O)c1ccc(F)cc1	none
C[C@H](CO)N1C[C@H](C)[C@@H](CN(C)Cc2ccc3c(c2)OCO3)OCCCC[C@H](C)Oc2ccc(NC(=O)CCCN(C)C)cc2C1=O	none
COc1ccc(NC(=O)CSc2nccc(C)n2)cc1	Statin myotox sup 113 (no result: S100A4 MyoIIA, DENV2 CPE rescue, SIRT5 inh)
CCNC(=O)C[C@H]1CC[C@@H]2[C@H](COC[C@@H](O)CN2C(=O)c2ccccn2)O1	none (no result: S100A4 MyoIIA, SIRT5 inh)
Cc1ccccc1OCC(O)CN1CCN(CC(O)COc2ccccc2C)CC1 (centres undefined)	SIRT5 inh 30 (no result: PGC1a acetyl inh, Statin myotox sup)
CCNC(=O)Nc1ccc2c(c1)C(=O)N(C)[C@@H]1CC[C@H](CC(=O)NCc3ccccc3F)O[C@@H]1CO2	DENV2 CPE rescue inconclusive
C[C@@H]1CN([C@H](C)CO)S(=O)(=O)c2ccc(C3=CCCC3)cc2O[C@H]1CN(C)C(=O)c1ccncc1	DENV2 CPE rescue 44.8
COc1ccc(NC(=O)c2c(F)cccc2F)cc1S(=O)(=O)Nc1ccc(Br)cc1	DENV2 CPE rescue 49.4 (no result: Statin myotox sup)
CC(=O)NC[C@@H]1[C@@H](c2ccc(C3=CCCC3)cc2)[C@H](CO)N1Cc1cccnc1	none (no result: S100A4 MyoIIA)
C[C@@H]1CCCCO[C@H](CN(C)CC2CCCCC2)[C@H](C)CN([C@@H](C)CO)C(=O)c2cc(NS(=O)(=O)c3cccs3)ccc2O1	none (no result: Statin myotox sup)
c1ccc2c(c1)nc(-c1ccncc1)n2CCNc1nc(CN2CCCCC2)cs1	Statin myotox sup 88
CO[C@@H]1CN(C)C(=O)c2ccc(NC(=O)NC(C)C)cc2OC[C@@H](C)N(S(C)(=O)=O)C[C@@H]1C	none (no result: Statin myotox sup)

Source: PubChem (Broad Institute)
